IC50 data for eleven compounds are collected here from ChEMBL document CHEMBL1764966, “Trigonosins A-F, daphnane diterpenoids from Trigonostemon thyrsoideum” (J Nat Prod, 2011).

SMILES strings stand for the structures. Where a name gives a salt, the structure may show the parent alone. Some results are limits rather than exact numbers.

Common to all, as to assay type: functional, cell-based
The test system of one assay is MCF7. The assay can be described thus: Cytotoxicity against human MCF7 cells assessed as inhibition of cell proliferation after 72 hrs by SRB assay. The note with it: MCF7, 72 h. The gist of the method: (§1)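 Sulforhodamine B (SRB) read-out of proliferation inhibition. Cells (A549 lung adenocarcinoma; MCF-7 breast cancer) were seeded 24 h before treatment, then exposed continuously to a range of compound concentrations for 72 h. Inhibition rates were derived from the SRB signal. Adriamycin served as the positive control.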
For orientation: Sulforhodamine B stains cellular protein and so reports cell mass.

Another assay has as its system A549. The assay can be described thus: Cytotoxicity against human A549 cells assessed as inhibition of cell proliferation after 72 hrs by SRB assay. The note with it: A549, 72 h. The gist of the method:
as §1

The test system of the next assay is HL-60. The experiment in a line: Cytotoxicity against human HL60 cells assessed as inhibition of cell proliferation after 72 hrs by MTT assay. To be noted: HL-60, 72 h. An outline of the steps: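 HL-60 promyelocytic leukemia cells were plated 24 h ahead, then exposed continuously to varying compound concentrations for 72 h. Proliferation inhibition was determined by MTT assay. Adriamycin served as the positive control.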

What is called IC50 is the midpoint of a concentration-inhibition curve. Regarding `COc1cccc2c1C(=O)c1c(O)c3c(c(O)c1C2=O)C[C@@](O)(C(=O)CO)C[C@@H]3O[C@H]1C[C@H](N)[C@H](O)[C@H](C)O1` [DOXORUBICIN HYDROCHLORIDE], the IC50 came to 0.15 µM in the assay on MCF7, 0.41 µM in the assay on A549 and 0.13 µM in the assay with HL-60.

Consider `CC(C)CC(=O)O[C@H]1/C=C/C=C/C(=O)O[C@H]2[C@@H](C)C[C@@H]3[C@]2(O)[C@H](O)[C@@]2(CO)O[C@H]2[C@H]2[C@H]4OC5(c6ccccc6)O[C@@H]([C@@H](C)[C@@]23O5)[C@@]4(O)[C@](C)(O)C[C@H]2CC[C@H]1[C@H]2C` [REDIOCIDE A], for which the half-maximal inhibitory concentration (IC50) with MCF7, in the assay with A549 and with HL-60 was over 10 µM each time.

With `C[C@H]1[C@@H]2CC[C@@H]1[C@@H](OC(=O)c1ccccc1)/C=C/C=C/C(=O)O[C@H]1[C@@H](C)C[C@@H]3[C@]1(O)[C@H](O)[C@@]1(CO)O[C@H]1[C@H]1[C@H]4OC5(c6ccccc6)O[C@@H]([C@@H](C)[C@@]13O5)[C@@]4(O)[C@](C)(O)C2` [REDIOCIDE C], the IC50 in the assay on MCF7, in the assay with A549 and in the assay on HL-60 was over 10 µM each time.

Regarding `C=C(C)[C@@]12OC3(c4ccccc4)O[C@@H]1[C@@H]1[C@@H]4O[C@]4(C)[C@@H](O)[C@@]4(O)[C@@H](C[C@H](C)[C@@H]4O)[C@@]1(O3)[C@H](C)[C@@H]2OC(=O)c1ccccc1` [TRIGONOSIN A], the IC50 in the assay with MCF7, with A549 and in the assay on HL-60 was over 10 µM each time.

Consider `C=C(C)[C@@]12OC3(c4ccccc4)O[C@@H]1[C@@H]1[C@@H]4O[C@]4(CO)[C@@H](O)[C@@]4(O)[C@@H](C[C@H](C)[C@@H]4O)[C@@]1(O3)[C@H](C)[C@@H]2OC(=O)c1ccccc1` [TRIGONOSIN B], for which the concentration for half-maximal inhibition (IC50) with MCF7, in the assay on A549 and in the assay with HL-60 was over 10 µM each time.

Turning to `C=C(C)[C@@]12OC3(c4ccccc4)O[C@@H]1[C@@H]1[C@H](O)[C@@](C)(O)[C@@H](O)[C@@]4(O)[C@@H](C[C@H](C)[C@@H]4O)[C@@]1(O3)[C@H](C)[C@@H]2OC(=O)c1ccccc1` [TRIGONOSIN C], the IC50 in the assay with MCF7, in the assay on A549 and with HL-60 was over 10 µM in each case.

With `C=C(C)[C@@]1(OC(=O)c2ccccc2)[C@H](OC(C)=O)[C@@H]2[C@H](OC(C)=O)[C@]3(C)O[C@@]4([C@@H]3O)[C@@H](O)[C@@H](C)C[C@H]4[C@@]2(O)[C@H](C)[C@@H]1OC(C)=O` [TRIGONOSIN D], the IC50 in the assay with MCF7, with A549 and in the assay on HL-60 was over 10 µM each time.

Regarding `C[C@H]1[C@@H]2CC[C@@H]1[C@H](OC(=O)c1ccccc1)/C=C/C=C/C(=O)O[C@H]1[C@@H](C)C[C@@H]3[C@]1(O)[C@H](O)[C@@]1(CO)O[C@H]1[C@H]1[C@H]4OC5(c6ccccc6)O[C@@H]([C@@H](C)[C@@]13O5)[C@@]4(O)[C@](C)(O)C2` [TRIGONOSIN E], the IC50 with MCF7, in the assay with A549 and in the assay on HL-60 was over 10 µM in each case.

Regarding `C[C@H]1[C@@H]2CC[C@@H]1[C@@H](OC(=O)c1ccccc1)/C=C/C=C\C(=O)O[C@H]1[C@@H](C)C[C@@H]3[C@]1(O)[C@H](O)[C@@]1(CO)O[C@H]1[C@H]1[C@H]4OC5(c6ccccc6)O[C@@H]([C@@H](C)[C@@]13O5)[C@@]4(O)[C@](C)(O)C2` [TRIGONOSIN F], the IC50 in the assay with MCF7, with A549 and with HL-60 was over 10 µM in each case.

Consider `C=C(C)[C@@]12OC3(c4ccccc4)O[C@@H]1[C@@H]1[C@@H]4O[C@]4(C)[C@@H](O)[C@]4(O)C(=O)C(C)=C[C@H]4[C@@]1(O3)[C@H](C)[C@@H]2OC(=O)c1ccccc1` [TRIGOXYPHIN A], for which the IC50 in the assay with MCF7, in the assay on A549 and with HL-60 was over 10 µM each time.

Consider `C=C(C)[C@@]12OC3(c4ccccc4)O[C@@H]1[C@@H]1[C@@H]4O[C@]4(C)[C@@H](O)[C@]4(O)C(=O)[C@@H](C)C[C@H]4[C@@]1(O3)[C@H](C)[C@@H]2OC(=O)c1ccccc1` [TRIGOXYPHIN B], for which the IC50 in the assay on MCF7, with A549 and with HL-60 was over 10 µM each time.
